Source: PubChem BioAssay
Rows were chosen to be rich in hits. Some 2.4% of all compounds tested hit in one or more screens of this group.
NPY2 pot ag: potentiators or agonists of human neuropeptide Y receptor Y2. P49146. activation, % at 3.6 µM. cells expressing NPY-Y2, potentiator/agonist read-out. hit rate 0.45% among 220,000; in the data active = activation above about 27%;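 note: cells stimulated with NPY near EC25 plus isoproterenol at EC100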
NPY1 pot ag: human NPY-Y1 potentiation or agonism, primary screen | activation, % at 3.6 µM | AID 1304 | NPY-Y1 expressing cells, potentiator/agonist activation | hit rate 0.37% among 220,000; in the data active = activation above about 33%, passing the limit was not always enough;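 note: cells stimulated with NPY at EC10 then isoproterenol at EC100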
Target sequence (P25929 whole entry, looked up): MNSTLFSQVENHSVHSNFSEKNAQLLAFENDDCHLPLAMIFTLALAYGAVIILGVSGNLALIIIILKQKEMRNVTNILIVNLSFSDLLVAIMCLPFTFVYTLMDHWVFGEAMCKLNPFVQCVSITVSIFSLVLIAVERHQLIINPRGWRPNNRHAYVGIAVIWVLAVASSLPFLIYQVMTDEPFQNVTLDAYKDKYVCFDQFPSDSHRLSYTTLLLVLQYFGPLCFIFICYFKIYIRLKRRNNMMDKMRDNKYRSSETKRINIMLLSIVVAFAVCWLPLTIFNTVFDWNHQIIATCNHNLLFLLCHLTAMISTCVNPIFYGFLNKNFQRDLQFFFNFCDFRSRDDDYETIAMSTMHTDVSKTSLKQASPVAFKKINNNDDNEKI
NPY Y2 blocker: NPY-Y2 (human) receptor antagonism; hit rate 0.99% among 140,000; inhibition, % at 2.7 µM; NPY-Y2 expressing cells, antagonist mode; P49146; in the data active = inhibition above about 17%
NPY-Y1 antag: antagonists of human neuropeptide Y receptor Y1. P25929. HEK293-CNG Y1 cells, membrane potential fluorescence; NPY at EC95, then isoproterenol. inhibition, % at 3.6 µM. hit rate 1% among 200,000. AID 1040;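 active = inhibition above the campaign mean inhibition of all tested compounds plus 3 SD, cut at about 20% in these data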
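System: HEK293 cells with Y1 receptor plus CNG channel / Probe or stimulus: NPY 25 nM then isoproterenol 1 µM plus Ro 20-1724 25 µM / Compound: one concentration, 3.6 µM, in 0.4% DMSO / Schedule: compound incubation 1 h at room temperature, readout 45 min post-stimulation / Measured by: membrane potential fluorescence / Read-out: % inhibition of NPY effect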
S1P4 ag: activates the human S1P4 receptor; O95977; S1P4-expressing cell line, agonist reporter assay; activation, % at 4.98 µM; hit rate 0.35% among 220,000; AID 1509; in the data active = activation above about 11%
S1P4 antagonist: blocks the human S1P4 receptor. O95977. S1P4-expressing cells, antagonist mode, reporter read-out. inhibition, % at 4.98 µM. hit rate 0.26% among 220,000. AID 1510; in the data active = inhibition above about 29%
S1P4 antag conf: human S1P4 antagonism, confirmation. shares compounds with S1P4 antagonist. S1P4-expressing cell line, antagonist mode, reporter read-out. inhibition, % at 4.98 µM. hit rate 71% among 520; in the data active = inhibition above about 30%
S1P1 antag: counter-screen for S1P4 antagonists: antagonists of human S1P1 | shares compounds with S1P4 antagonist | cell-based S1P1 antagonist counterscreen, inhibition | inhibition, % at 4.98 µM | hit rate 37% among 520 | AID 1564; in the data active = inhibition above about 40%;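 note: receptor stimulated with S1P near its EC80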
Numbers stand for hits; n = inactive; x = not tested or not shown.

SMILES	NPY2 pot ag	NPY1 pot ag	NPY Y2 blocker	NPY-Y1 antag	S1P4 ag	S1P4 antagonist	S1P4 antag conf	S1P1 antag
CN(C)/N=C/C=C1\CCC/C(=C\c2ccc(F)c(F)c2)C1=O	n	n	x	n	n	29	34	42
O=C(/C=C/c1ccccc1)CC(O)(c1ccccc1)C(F)(F)F (configuration not stated)	n	n	n	n	n	47	106	41
N/C(=N/OC(=O)c1ccccc1Cl)c1ncc([N+](=O)[O-])s1	n	n	x	x	n	34	n	n
CCOC(=O)c1cc2c(nc1C)-c1cc(Cl)cc(Cl)c1OC2O (configuration not stated)	n	n	x	n	n	n	x	x
Cc1cc(C(C)(C)C)oc1C(=O)N(CC(=O)NC1CCCC1)c1c(C)cccc1C	n	n	n	n	n	n	x	x
CCC(c1nnnn1CCc1ccccc1)N1CCN(C(=O)c2ccco2)CC1 (configuration not stated)	n	n	n	n	n	33	n	n
COc1ccc(CNC(=O)COC(=O)/C=C/c2cccc(Br)c2)cc1	n	n	x	n	n	n	x	x
COc1ccc(OC)c(NC=C2C(=O)OC3(CCCCC3)OC2=O)c1	n	n	n	n	n	32	n	n
O=C1C(Cl)=C(Nc2ccc3cn[nH]c3c2)C(=O)c2ccccc21	n	n	x	x	n	61.8	94.7	91.1
COc1cc2c(cc1NC(=O)c1cccnc1)CCCC2	n	n	n	n	n	n	x	x
Cn1c(=O)[nH]c(=O)c2c1nc([N+](=O)[O-])n2Cc1ccccc1	n	n	x	x	n	51	68	56
Nc1cccc2c1C(=O)N(C(=O)c1cccc(S(=O)(=O)N3CCCC3)c1)C2=O	n	n	n	n	n	31	n	n
O=C(OCn1ncc(Br)c(Br)c1=O)c1ccc(F)cc1	n	n	n	n	n	78	117	47
CC(C)(C)NC(=S)N/N=C\c1ccc(-c2ccc([N+](=O)[O-])cc2)o1	n	n	x	x	n	45	83	134
Cc1cccc2cc(C#N)c(SCC(=O)Nc3ccccc3N3CCOCC3)nc12	n	n	n	n	n	n	x	x
O=[N+]([O-])c1ccc(N/N=C/c2c[nH]c3ccccc23)cc1	48	55	n	n	n	37	50	78
CCOc1ccc(NC(=S)Nc2ccccc2C2(C)CC2)cc1	n	n	x	n	n	n	x	x
Cc1ccc(-n2nnnc2Sc2ccc(S(=O)(=O)NCCN(C)C)cc2[N+](=O)[O-])cc1	n	n	n	n	n	49	68	59
COc1ccc(C2CC(=O)N(C)c3ccccc3S2)cc1 (configuration not stated)	n	n	x	n	n	n	x	x
Oc1ccc(Cl)cc1C1=Nc2ccccc2N=C(c2ccco2)C1	n	n	n	n	n	n	x	x
Cc1cc(N/N=C/c2ccc(F)cc2)nc(NCc2ccccc2)n1	n	n	x	x	n	n	x	x
O=C(Cn1ncc(Cl)c(Cl)c1=O)N1CCOCC1	n	n	x	n	n	44	60	n
Cc1ccc(NC(=O)C2SC(=Nc3ccccc3)C(C(=O)Nc3ccc(Cl)cc3)=C2N)cc1 (configuration not stated)	n	n	x	n	n	n	x	x
N#C/C(=C\c1cccc(O)c1)c1nc2ccccc2o1	n	n	x	x	n	32	n	n
CC1CCCC(C)N1C(=O)CSc1nnnn1Cc1ccccc1 (configuration not stated)	n	n	n	n	n	92	n	n
SMILES	NPY2 pot ag	NPY1 pot ag	NPY Y2 blocker	NPY-Y1 antag	S1P4 ag	S1P4 antagonist	S1P4 antag conf	S1P1 antag
COc1ccc(N=C2S/C(=C\c3ccc(N4CCOCC4)o3)C(=O)N2CCc2c[nH]c3ccccc23)cc1	n	n	n	n	n	55	68	n
O=C(/C=C/c1ccccc1)CC(O)(c1ccccc1)C(F)(F)C(F)F (configuration not stated)	n	n	n	n	n	58	106	n
Cn1c2c(c(=O)n(C)c1=O)C(c1ccc(Cl)cc1)C(C#N)=C(N)O2 (configuration not stated)	n	n	n	n	n	n	x	x
CCOc1cc(C2NC(=S)NC(C)=C2C(=O)Nc2ccccc2)ccc1O (configuration not stated)	n	n	x	x	n	n	x	x
COc1ccc(/C=C2\CCC/C(=C\C=N\N(C)C)C2=O)cc1	n	n	x	n	n	n	x	x
CC(Nc1ccc(F)cc1F)C(=O)NC(=O)NC1CCCCC1 (configuration not stated)	n	n	x	n	n	30	n	n
O=C(CC(CC(=O)c1ccc(Br)cc1)c1cccnc1)c1ccc(Br)cc1	n	n	x	x	n	n	x	x
CC1Cc2ccccc2N1C(=S)NC(=O)C1(C)CC1(Cl)Cl (configuration not stated)	n	n	x	n	n	n	x	x
Cc1cccc(NC(=O)c2ccccc2-c2ccccc2)c1	n	n	x	n	n	n	x	x
C/C(=N/OC(=O)c1ccccc1)c1oc(C)nc1C	n	n	x	x	n	n	x	x
CC(=O)Nc1cccc(-n2nnc(SCC(=O)N(C)c3ccccc3)n2)c1	n	n	x	x	n	n	x	x
CCOc1ccc(-c2nc(C#N)c(NCc3ccc4c(c3)OCO4)o2)cc1	n	n	n	n	n	n	x	x
O=S(=O)(c1ccc(Cl)cc1)c1snnc1-c1ccccc1	n	n	n	n	n	36	72	n
O=C1C(NS(=O)(=O)c2cccs2)=C(N2CCOCC2)C(=O)c2ccccc21	n	n	x	x	n	n	x	x
CC(C)Cn1c([N+](=O)[O-])nc2c1c(=O)[nH]c(=O)n2C	n	n	x	x	n	29	n	n
CN(CC(=O)Nc1cccc2ccccc12)c1ccc(S(=O)(=O)N2CCOCC2)cn1	n	n	n	n	n	n	x	x
O=C1Nc2ccccc2/C1=C/C(=O)c1cccs1	n	n	n	n	n	38	64	47
Cc1[nH]c2ccccc2c1/C=N/Nc1nc2ccccc2[nH]1	n	n	x	x	n	50	57	n
CC(C)OCCCNC(=S)NNC(=O)c1ccc(Cl)c(Cl)c1	n	n	x	n	n	n	x	x
O=C(Cn1ncc(Cl)c(Cl)c1=O)N1CCN(Cc2ccccc2)CC1	n	n	x	n	n	71	118	61
O=C(OCn1ncc(Br)c(Br)c1=O)c1ccccc1Cl	n	n	n	n	n	48	115	n
N/N=C1\CCCc2c1[nH]c1ccc([N+](=O)[O-])cc21	n	n	x	x	n	n	x	x
